Measurements published in ChEMBL document CHEMBL1139795, “Capped diaminopropionamide-glycine dipeptides are inhibitors of CC chemokine receptor 2 (CCR2)” (Bioorg Med Chem Lett, 2007).

Assays:
[1] = target: T1, C-C chemokine receptor type 2 (Homo sapiens, UniProt P41597); assay: Displacement of [125]MCP1 from CCR2 in human PBMCs at 10 uM
How it was run: (§1)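 Human PBMCs were incubated with 0.3 nM [125I]MCP-1 at 23 °C. Percent inhibition of binding was measured at one fixed inhibitor concentration, n = 1.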
Target sequence in this assay (P41597 whole entry, looked up): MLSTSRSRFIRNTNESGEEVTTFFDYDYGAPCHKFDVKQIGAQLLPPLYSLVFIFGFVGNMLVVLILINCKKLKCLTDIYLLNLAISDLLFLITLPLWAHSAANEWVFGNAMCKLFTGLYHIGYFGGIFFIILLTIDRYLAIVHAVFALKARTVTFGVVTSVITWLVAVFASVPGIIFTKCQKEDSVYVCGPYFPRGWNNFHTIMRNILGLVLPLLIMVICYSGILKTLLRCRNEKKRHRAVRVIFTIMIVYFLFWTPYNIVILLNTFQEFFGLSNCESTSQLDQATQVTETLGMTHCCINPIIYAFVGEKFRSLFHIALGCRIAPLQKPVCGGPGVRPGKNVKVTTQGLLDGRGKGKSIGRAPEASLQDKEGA

[2] = target: T2, C-C chemokine receptor type 1 (Homo sapiens) (UniProt P32246); assay: Inhibition of CCR1 at 10 uM
T2 sequence (whole entry): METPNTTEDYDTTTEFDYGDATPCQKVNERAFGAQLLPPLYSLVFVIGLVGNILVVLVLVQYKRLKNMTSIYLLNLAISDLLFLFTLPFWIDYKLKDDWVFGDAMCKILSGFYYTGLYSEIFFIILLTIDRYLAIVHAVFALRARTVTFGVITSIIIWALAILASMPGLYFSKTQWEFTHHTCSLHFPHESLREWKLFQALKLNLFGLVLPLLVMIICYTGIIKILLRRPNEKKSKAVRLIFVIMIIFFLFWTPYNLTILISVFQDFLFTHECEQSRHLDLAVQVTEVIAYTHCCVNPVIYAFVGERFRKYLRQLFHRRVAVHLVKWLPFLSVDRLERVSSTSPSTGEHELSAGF

[3] = target: T1, C-C chemokine receptor type 2; assay: Displacement of [125]MCP1 from CCR2 in human PBMCs at 1 uM; how it was run: as §1
Target sequence in this assay (P41597 whole entry, looked up): as the sequence (P41597 whole entry, looked up) above

[4] = target: T1, C-C chemokine receptor type 2; assay: Displacement of [125]MCP1 from CCR2 in human PBMCs
How it was run: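 Competition binding with 0.3 nM [125I]MCP-1 on human peripheral blood mononuclear cells at 23 °C. IC50 given as mean ± SD (n = 2) or mean ± SEM (n > 2). Single determinations are listed with n = 1.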
Target sequence in this assay (P41597 whole entry): as the sequence (P41597 whole entry, looked up) above

[5] = target: T1, C-C chemokine receptor type 2; assay: Antagonist activity at CCR2 in THP1 cells assessed as inhibition of MCP1-induced Ca2+ flux; type: functional, cell-based, THP-1
Target sequence in this assay (P41597 whole entry): as the sequence (P41597 whole entry, looked up) above

[6] = target: T3, C-C chemokine receptor type 3 (Homo sapiens, UniProt P51677); assay: Displacement of [125I]eotaxin from human CCR3 expressed in CHO cells; type: cell-based
T3 sequence (P51677 whole entry): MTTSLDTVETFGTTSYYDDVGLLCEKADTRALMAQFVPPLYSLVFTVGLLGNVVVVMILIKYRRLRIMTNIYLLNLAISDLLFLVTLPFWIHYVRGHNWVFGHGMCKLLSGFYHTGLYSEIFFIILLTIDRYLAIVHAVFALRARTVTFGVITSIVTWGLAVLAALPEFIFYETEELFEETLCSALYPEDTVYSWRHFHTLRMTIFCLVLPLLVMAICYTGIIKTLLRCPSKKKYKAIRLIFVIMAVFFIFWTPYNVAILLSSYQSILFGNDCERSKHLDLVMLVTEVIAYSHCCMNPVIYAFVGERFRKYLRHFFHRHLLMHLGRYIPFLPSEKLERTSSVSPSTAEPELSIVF
How it was run: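 Binding of 0.15 nM [125I]eotaxin to CHO cells expressing human CCR3. Data are a single determination, mean ± SD (n = 2), or mean ± SEM (n indicated). ">" means less than 50% response at the stated concentration.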

[7] = target: Histamine H2 receptor (Homo sapiens) (UniProt P25021); assay: Inhibition of histamine H2 receptor at 10 uM
[8] = target: Sigma non-opioid intracellular receptor 1 (Homo sapiens) (UniProt Q99720); assay: Inhibition of sigma 1 receptor at 10 uM
[9] = target: C-C chemokine receptor type 5 (Homo sapiens) (UniProt P51681); assay: Inhibition of CCR5 receptor at 10 uM
[10] = target: Mu-type opioid receptor (Homo sapiens) (UniProt P35372); assay: Inhibition of opiate mu receptor at 10 uM
Homo sapiens = species on record: Homo sapiens; assay: Inhibition of sodium channel at 10 uM
L-type calcium channel = L-type calcium channel (Homo sapiens, UniProt O60840+Q01668+Q13698+Q13936); assay: Inhibition of L-type calcium channel at 10 uM

Chain of C-C chemokine receptor type 5 (Homo sapiens) (P51681 whole entry, looked up): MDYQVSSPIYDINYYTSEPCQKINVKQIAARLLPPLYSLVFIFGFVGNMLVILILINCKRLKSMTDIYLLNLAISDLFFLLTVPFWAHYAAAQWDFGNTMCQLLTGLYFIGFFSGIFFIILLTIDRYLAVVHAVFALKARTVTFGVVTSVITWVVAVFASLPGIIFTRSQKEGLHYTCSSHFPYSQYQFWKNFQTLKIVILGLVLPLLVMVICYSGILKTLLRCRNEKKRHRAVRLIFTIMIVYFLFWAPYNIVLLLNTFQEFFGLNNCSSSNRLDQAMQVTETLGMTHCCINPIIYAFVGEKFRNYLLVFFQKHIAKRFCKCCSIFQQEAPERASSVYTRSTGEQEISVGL
Chain of Histamine H2 receptor (Homo sapiens) (P25021 whole entry): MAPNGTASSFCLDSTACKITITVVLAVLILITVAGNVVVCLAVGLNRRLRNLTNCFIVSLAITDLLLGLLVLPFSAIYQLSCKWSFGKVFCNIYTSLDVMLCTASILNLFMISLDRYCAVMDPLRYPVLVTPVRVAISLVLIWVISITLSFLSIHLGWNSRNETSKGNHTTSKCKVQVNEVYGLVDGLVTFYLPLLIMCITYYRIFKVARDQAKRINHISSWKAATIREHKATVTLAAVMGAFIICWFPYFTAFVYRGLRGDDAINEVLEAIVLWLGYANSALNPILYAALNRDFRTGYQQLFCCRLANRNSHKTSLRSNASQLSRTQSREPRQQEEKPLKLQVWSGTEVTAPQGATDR
Chain of Sigma non-opioid intracellular receptor 1 (Homo sapiens) (Q99720 whole entry): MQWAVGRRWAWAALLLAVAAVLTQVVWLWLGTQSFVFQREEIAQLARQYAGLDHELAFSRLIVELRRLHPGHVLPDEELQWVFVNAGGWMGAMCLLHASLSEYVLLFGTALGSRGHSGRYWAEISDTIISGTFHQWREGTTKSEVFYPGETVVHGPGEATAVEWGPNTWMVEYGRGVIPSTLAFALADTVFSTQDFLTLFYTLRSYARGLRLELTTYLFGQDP
Chain of Mu-type opioid receptor (Homo sapiens) (P35372 whole entry): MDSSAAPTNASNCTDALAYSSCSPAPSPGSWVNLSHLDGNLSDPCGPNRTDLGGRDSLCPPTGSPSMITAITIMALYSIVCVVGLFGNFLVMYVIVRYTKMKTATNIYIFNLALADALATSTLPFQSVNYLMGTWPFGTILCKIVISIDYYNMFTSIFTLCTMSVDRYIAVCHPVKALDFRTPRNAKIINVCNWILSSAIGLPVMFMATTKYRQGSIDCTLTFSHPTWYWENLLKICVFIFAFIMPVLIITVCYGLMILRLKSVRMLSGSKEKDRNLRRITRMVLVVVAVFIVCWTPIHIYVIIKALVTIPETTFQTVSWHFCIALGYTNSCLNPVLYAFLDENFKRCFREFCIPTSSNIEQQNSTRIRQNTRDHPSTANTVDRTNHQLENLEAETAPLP

inhibition [2] [%]	IC50 [4] [nM]	Structure (SMILES)	other results
< 30		Cc1ccc(CNC[C@H](C)NC(=O)CNC(=O)c2cccc(C(F)(F)F)c2)c(C)c1	Activity [1]: 35%
< 30		CCNC(=O)[C@H](CNCc1ccc(C)cc1C)NC(=O)CCC(=O)c1cccc(C(F)(F)F)c1	Activity [1]: 7%
< 30		COc1ccc(CNC[C@H](NC(=O)CNC(=O)c2cccc(C(F)(F)F)c2)C(=O)NC(C)(C)C)c(OC)c1	Activity [3]: 37%
< 30		Cc1ccc(CNC[C@H](NC(=O)CNC(=O)c2cccc(C(F)(F)F)c2)C(=O)NC(C)(C)C)cc1F	Activity [3]: 27%
< 30		Cc1ccc(CNC[C@H](NC(=O)[C@H](C)NC(=O)c2cccc(C(F)(F)F)c2)C(N)=O)c(C)c1	Activity [1]: 9%
< 30		Cc1ccc(CNC[C@H](NC(=O)CNC(=O)c2cc(NC(=O)C3CCCCC3)cc(C(F)(F)F)c2)C(=O)NC(C)(C)C)c(C)c1	Activity [3]: 25%
< 30	23	Cc1ccc(CNC[C@H](NC(=O)CNC(=O)c2cc(N)cc(C(F)(F)F)c2)C(=O)NC(C)(C)C)c(C)c1	IC50 [5]: 52 nM; IC50 [6]: > 10000 nM
< 30	19	Cc1ccc(CNC[C@H](NC(=O)CNC(=O)c2cc(C(F)(F)F)ccc2NCc2ccccc2)C(=O)NC(C)(C)C)c(C)c1	IC50 [5]: 57 nM; IC50 [6]: > 10000 nM
< 30	19	CCNc1cc(C(=O)NCC(=O)N[C@@H](CNCc2ccc(C)cc2C)C(=O)NC(C)(C)C)cc(C(F)(F)F)c1	IC50 [5]: 58 nM; IC50 [6]: > 10000 nM
< 30	11	Cc1ccc(CNC[C@H](NC(=O)CNC(=O)c2cc(C(F)(F)F)ccc2N)C(=O)NC(C)(C)C)c(C)c1	IC50 [5]: 8 nM; IC50 [6]: 750 nM; inhibition [7]: > 70%; inhibition [8]: > 70%; inhibition [9]: > 70%; inhibition [10]: > 70%; inhibition (Homo sapiens): > 70%; inhibition at 10 µM (L-type calcium channel): > 70%
< 30		CCNC(=O)[C@@H](NC(=O)CNC(=O)c1cccc(C(F)(F)F)c1)[C@H](C)NCc1ccc(C)cc1C	Activity [1]: 2%
< 30	66	Cc1ccc(CNC[C@H](NC(=O)CNC(=O)c2cccc(C(F)(F)F)c2)C(N)=O)c(C)c1	IC50 [5]: 69 nM; IC50 [6]: > 10000 nM
< 30	13	CCNc1ccc(C(F)(F)F)cc1C(=O)NCC(=O)N[C@@H](CNCc1ccc(C)cc1C)C(=O)NC(C)(C)C	IC50 [5]: 84 nM; IC50 [6]: > 10000 nM
< 30		Cc1ccc(CNC[C@@H](NC(=O)CNC(=O)c2cccc(C(F)(F)F)c2)C(=O)O)c(C)c1	Activity [1]: 31%
< 30		COC(=O)c1ccc(CNC[C@H](NC(=O)CNC(=O)c2cccc(C(F)(F)F)c2)C(=O)NC(C)(C)C)cc1	Activity [3]: 20%
< 30		Cc1ccc(CN(C)C[C@H](NC(=O)CNC(=O)c2cccc(C(F)(F)F)c2)C(=O)NC(C)(C)C)c(C)c1	Activity [3]: 12%
< 30		CC(C)(C)NC(=O)[C@H](CNCc1ccc(-c2ccccc2)cc1)NC(=O)CNC(=O)c1cccc(C(F)(F)F)c1	Activity [3]: 30%
< 30		Cc1ccc(CNC[C@@H](NC(=O)CNC(=O)c2cccc(C(F)(F)F)c2)C(C)C)c(C)c1	Activity [1]: 20%
< 30		Cc1ccc(CNC[C@H](NC(=O)[C@@H](C)NC(=O)c2cccc(C(F)(F)F)c2)C(N)=O)c(C)c1	Activity [1]: 40%
< 30	15	Cc1ccc(CNC[C@H](NC(=O)CNC(=O)c2cc(C(F)(F)F)ccc2NC(=O)NC(C)C)C(=O)NC(C)(C)C)c(C)c1	IC50 [5]: 58 nM; IC50 [6]: 10000 nM
< 30	430	CN(C)c1ccc(CNC[C@H](NC(=O)CNC(=O)c2cccc(C(F)(F)F)c2)C(=O)NC(C)(C)C)cc1	
< 30	530	CCc1ccc(CNC[C@H](NC(=O)CNC(=O)c2cccc(C(F)(F)F)c2)C(=O)NC(C)(C)C)cc1	
< 30	48	Cc1ccc(CNC[C@H](NC(=O)CNC(=O)c2cccc(C(F)(F)F)c2)C(=O)NC(C)(C)C)c(C)c1	IC50 [5]: 52 nM; IC50 [6]: > 10000 nM
< 30	3000	Cc1ccc(CNCC[C@H](NC(=O)CNC(=O)c2cccc(C(F)(F)F)c2)C(N)=O)c(C)c1	
< 30	250	Cc1ccc(CNC[C@H](NC(=O)CNC(=O)c2cccc(C(F)(F)F)c2)C(=O)N(C)C)c(C)c1	
< 30	310	CCOC(=O)Nc1cc(C(=O)NCC(=O)N[C@@H](CNCc2ccc(C)cc2C)C(=O)NC(C)(C)C)cc(C(F)(F)F)c1	
< 30	36	Cc1cc(N(C)C)ccc1CNC[C@H](NC(=O)CNC(=O)c1cccc(C(F)(F)F)c1)C(=O)NC(C)(C)C	
